Results reported in ChEMBL document CHEMBL2346576, “α-Selective glycosylation affords mucin-related GalNAc amino acids and diketopiperazines active on Trypanosoma cruzi” (Bioorg Med Chem, 2013).
Activity calls are given as the source filed them. The rule behind the calls is not given here.

Key:
[1] = Inhibition of C-terminal truncated recombinant Trypanosoma cruzi trans-sialidase assessed as decrease in substrate MuNANA hydrolysis preincubated with enzyme for 10 mins prior to substrate addition measured after 10 mins by continuous fluorimetric assay
[2] = Cytotoxicity against C57BL/6 mouse spleen cell assessed as cell death at 7.8 to 500 uM after 24 hrs by propidium iodide staining based flow cytometry; assay type: tissue-based
In short: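 Spleen cells from C57BL/6 mice were dissociated, red cells lysed for 5 min (0.17 M Tris-HCl pH 7.5 : 0.16 M NH4Cl, 1:9), and cells grown in RPMI 1640 with 10% FBS and antibiotics at 5×10^5 cells/well with compounds for 24 h at 37 °C. The positive control was 0.5% Tween 20. Dead cells were stained with 10 µg/mL propidium iodide and counted by flow cytometry. Three independent experiments were run in duplicate.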

Trypanosoma cruzi [3] = assay: Antitrypanosomal activity against trypomastigote form of Trypanosoma cruzi Tulahuen expressing beta galactosidase infected in rhesus monkey LLC-MK2 cells assessed as inhibition of parasite viability treated at 24 hrs post-infection measured after 4 days by CPRG based colorimetric assay; assay type: functional, organism-based
In short: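 LLC-MK2 cells at 2×10^3/well in phenol red-free RPMI, grown 24 h, infected with 1×10^4 Tulahuen-lacZ trypomastigotes. Compound added 24 h later at 0.5–0.0035 mM (8 concentrations). After 4 days, PBS with 0.5% Triton X-100 and 100 μM CPRG added; 4 h at 37 °C, absorbance 570 nm. IC50 from three independent experiments, each in duplicate.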

[4] = Inhibition of C-terminal truncated recombinant Trypanosoma cruzi trans-sialidase assessed as decrease in substrate MuNANA hydrolysis at 1 mM preincubated with enzyme for 10 mins prior to substrate addition measured after 10 mins by continuous fluorimetric assay
In short: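 His-tagged 70 kDa recombinant enzyme retaining the catalytic N-terminal domain. Run in triplicate in phosphate buffer pH 7.4; enzyme and inhibitor (25 µL of 4.0 mM solution) preincubated 10 min at 26 °C. MuNANA then added to 0.1 mM final; fluorescence of released Mu read after 10 min (ex 360/em 460 nm). %I = 100×(1−Vi/V0); pyridoxal phosphate as control.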

Trypanosoma cruzi [5] = assay: (§1) Antitrypanosomal activity against amastigote form of Trypanosoma cruzi Tulahuen infected in african green monkey Vero cells assessed as decrease in number of intracellular parasites treated after removal of parasite on cell supernatant following 12 hrs of infection measured after 24 hrs by Giemsa staining based optical microscopy; assay type: functional, organism-based
In short: (§2)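 Vero cells plated at 2×10^4/well on 8-well chamber slides; after 12 h infected with 2×10^5 trypomastigotes/well for 12 h, washed with PBS, then compound added for 24 h at 37 °C. Giemsa-stained, parasites per cell counted by light microscopy in at least 200 cells/well. Two independent experiments, each in triplicate.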

Trypanosoma cruzi [6] = assay: as §1, with “parasites at 0.06 to 0.5 mM” for “parasites”; assay type: functional, organism-based; in short: as §2

## CC(=O)N[C@H]1[C@@H](O[C@H](C)[C@H](N)C(=O)O)O[C@H](CO)[C@H](O)[C@@H]1O
[1]
  IC50: 320 µM
[2]
  Activity: Non-toxic
Trypanosoma cruzi [3]
  IC50: > 500 µM
[4]
  inhibition: 79%

## CC(=O)N[C@H]1[C@@H](OC[C@@H]2NC(=O)[C@H](CC(=O)O)NC2=O)O[C@H](CO)[C@H](O)[C@@H]1O
[2]
  Activity: Non-toxic
Trypanosoma cruzi [3]
  IC50: 282 µM
[4]
  inhibition: 25%

## CC(=O)N[C@H]1[C@@H](O[C@H](C)[C@@H]2NC(=O)[C@H](CC(=O)O)NC2=O)O[C@H](CO)[C@H](O)[C@@H]1O
Trypanosoma cruzi [5]
  Activity: Dose-dependent effect
[2]
  Activity: Non-toxic
Trypanosoma cruzi [3]
  IC50: 124 µM
[4]
  inhibition: 13%

## CC(=O)N[C@H]1[C@@H](OC[C@H](N)C(=O)O)O[C@H](CO)[C@H](O)[C@@H]1O
[2]
  Activity: Non-toxic
Trypanosoma cruzi [3]
  IC50: > 500 µM
[4]
  inhibition: 57%

## O=C(Cn1ccnc1[N+](=O)[O-])NCc1ccccc1 [BENZNIDAZOLE]
Trypanosoma cruzi [3]
  IC50: 30 µM
Trypanosoma cruzi [6]
  Activity: Active
